Data published in ChEMBL document CHEMBL1134468 (J Med Chem, 2001).
Where a SMILES comes first, the peptide text is derived from it. Bridges are numbered along the chain shown (N, C = ends). Roman numbers before positions name the chains, in order. [ ]: non-standard residue; d: D form. Dap = NC[C@H](N)C(=O)O

Columns and labels:
[1] = target: T1, Neuropeptide Y receptor type 1 (Homo sapiens, UniProt P25929); experiment: Affinity for cloned Y1 receptor using [125I]PYY as radioligand
T1 sequence (P25929 whole entry): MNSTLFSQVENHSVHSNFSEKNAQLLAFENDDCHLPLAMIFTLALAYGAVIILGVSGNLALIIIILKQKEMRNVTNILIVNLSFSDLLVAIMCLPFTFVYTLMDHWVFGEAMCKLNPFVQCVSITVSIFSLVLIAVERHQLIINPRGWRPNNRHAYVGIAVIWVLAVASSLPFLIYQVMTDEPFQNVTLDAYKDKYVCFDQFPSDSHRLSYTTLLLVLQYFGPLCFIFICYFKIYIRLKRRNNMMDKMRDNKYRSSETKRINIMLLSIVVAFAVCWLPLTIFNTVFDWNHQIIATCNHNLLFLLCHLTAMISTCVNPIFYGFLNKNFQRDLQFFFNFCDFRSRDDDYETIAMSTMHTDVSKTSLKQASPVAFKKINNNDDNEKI

[2] = target: T2, Neuropeptide Y receptor type 4 (Homo sapiens, UniProt P50391); experiment: Agonist potency for the inhibition of Forskolin stimulated cAMP synthesis in cells expressing cloned Y4 receptors; format: functional
T2 sequence (P50391 whole entry): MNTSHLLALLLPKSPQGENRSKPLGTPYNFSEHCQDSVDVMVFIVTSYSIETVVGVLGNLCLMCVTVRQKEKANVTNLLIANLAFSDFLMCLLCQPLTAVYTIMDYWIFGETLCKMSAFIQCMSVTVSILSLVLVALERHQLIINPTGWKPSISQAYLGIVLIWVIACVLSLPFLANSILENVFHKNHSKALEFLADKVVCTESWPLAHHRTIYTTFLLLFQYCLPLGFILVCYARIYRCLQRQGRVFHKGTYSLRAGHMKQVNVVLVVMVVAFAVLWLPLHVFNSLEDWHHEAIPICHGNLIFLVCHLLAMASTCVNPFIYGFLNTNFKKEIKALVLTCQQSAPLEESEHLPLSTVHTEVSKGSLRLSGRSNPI
Outline: (§1)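 Inhibition of forskolin-driven cAMP synthesis in cells expressing the Y4 receptor, with PP run as the reference control.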

[3] = target: T3, Neuropeptide Y receptor type 5 (Homo sapiens, UniProt Q15761); experiment: Affinity for cloned Y5 receptor using [125I]PYY as radioligand
T3 sequence (Q15761 whole entry): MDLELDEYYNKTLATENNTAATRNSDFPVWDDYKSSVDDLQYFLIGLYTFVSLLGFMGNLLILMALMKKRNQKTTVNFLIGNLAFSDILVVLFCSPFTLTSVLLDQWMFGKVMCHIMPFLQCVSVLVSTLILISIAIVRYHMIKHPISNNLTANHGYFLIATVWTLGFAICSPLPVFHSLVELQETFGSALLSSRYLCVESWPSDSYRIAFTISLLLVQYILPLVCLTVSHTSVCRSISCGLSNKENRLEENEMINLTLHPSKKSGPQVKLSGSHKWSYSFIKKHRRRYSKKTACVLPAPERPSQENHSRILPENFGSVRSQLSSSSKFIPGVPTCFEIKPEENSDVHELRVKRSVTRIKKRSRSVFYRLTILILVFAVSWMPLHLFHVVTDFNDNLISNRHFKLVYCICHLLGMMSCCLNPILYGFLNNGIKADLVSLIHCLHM

[4] = target: T4, Neuropeptide Y receptor type 2 (Homo sapiens, UniProt P49146); experiment: Affinity for cloned Y2 receptor using [125I]PYY as radioligand
T4 sequence (P49146 whole entry): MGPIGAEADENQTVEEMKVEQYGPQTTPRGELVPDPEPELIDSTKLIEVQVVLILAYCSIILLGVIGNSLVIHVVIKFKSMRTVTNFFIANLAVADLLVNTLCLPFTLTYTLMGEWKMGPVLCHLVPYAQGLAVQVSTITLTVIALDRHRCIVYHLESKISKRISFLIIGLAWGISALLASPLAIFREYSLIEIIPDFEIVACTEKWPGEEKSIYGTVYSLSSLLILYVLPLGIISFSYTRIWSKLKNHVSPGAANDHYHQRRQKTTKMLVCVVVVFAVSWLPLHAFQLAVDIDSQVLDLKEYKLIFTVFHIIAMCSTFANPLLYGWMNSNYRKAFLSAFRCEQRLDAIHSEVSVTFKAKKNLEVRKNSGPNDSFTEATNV

[5] = target: T5, Neuropeptide Y receptor type 1 (Homo sapiens) (UniProt P25929); experiment: Selectivity ratio of Y1/Y2/Y4/Y5; 1/790/3/1640
T5 sequence (whole entry): T1 sequence (P25929 whole entry)

[6] = target: T4, Neuropeptide Y receptor type 2; experiment: Agonist potency for the inhibition of Forskolin stimulated cAMP synthesis in cells expressing cloned Y2 receptors; format: functional
[7] = target: T3, Neuropeptide Y receptor type 5; experiment: Agonist potency for the inhibition of Forskolin stimulated cAMP synthesis in cells expressing cloned Y5 receptors; format: functional
[8] = target: T2, Neuropeptide Y receptor type 4; experiment: Affinity for cloned Y4 receptor using [125I]PP as radioligand
[9] = target: T2, Neuropeptide Y receptor type 4; experiment: Agonist potency for the inhibition of Forskolin stimulated cAMP synthesis in cells expressing cloned Y4 receptors(no effect at <20000 nM); format: functional; outline: as §1
[10] = target: Neuropeptide Y receptor type 2 (Homo sapiens) (UniProt P49146); experiment: Agonist potency for the inhibition of Forskolin stimulated cAMP synthesis in cells expressing cloned Y2 receptors; no effect means no agonist activity at <20 000 nM
[11] = target: T3, Neuropeptide Y receptor type 5; experiment: Agonist potency for the inhibition of Forskolin stimulated cAMP synthesis in cells expressing cloned Y5 receptors(no effect at <20000 nM); format: functional

Ki [1]	EC50 [2]	Ki [3]	Ki [4]	Selectivity [5]	EC50 [6]	EC50 [7]	Ki [8]	EC50 [9]	EC50 [10]	EC50 [11]	Structure (SMILES)
0.07 nM	2.5 nM	115 nM	55 nM	Y1/Y4/Y2/Y5	983 nM	2050 nM	0.26 nM	–	–	–	CC[C@H](C)[C@H](N)C(=O)N[C@H]1CCC(=O)NC[C@@H](C(=O)N[C@@H](Cc2ccc(O)cc2)C(=O)N[C@@H](CCCN=C(N)N)C(=O)N[C@@H](CC(C)C)C(=O)N[C@@H](CCCN=C(N)N)C(=O)N[C@@H](Cc2ccc(O)cc2)C(N)=O)NC(=O)[C@@H]2CCCN2C(=O)[C@@H](NC(=O)[C@@H](N)[C@@H](C)CC)CCC(=O)NC[C@@H](C(=O)N[C@@H](Cc2ccc(O)cc2)C(=O)N[C@@H](CCCN=C(N)N)C(=O)N[C@@H](CC(C)C)C(=O)N[C@@H](CCCN=C(N)N)C(=O)N[C@@H](Cc2ccc(O)cc2)C(N)=O)NC(=O)[C@@H]2CCCN2C1=O (I: H-IEP[Dap]YRLRY-NH2 / II: H-IEP[Dap]YRLRY-NH2; amide I:2-II:4, I:4-II:2)
–	–	–	–	–	–	–	–	Not Active	Not Active	Not Active	CC[C@H](C)[C@H](N)C(=O)N[C@H]1CCC(=O)NC[C@@H](C(=O)N[C@@H](Cc2ccc(O)cc2)C(=O)N[C@@H](CCCN=C(N)N)C(=O)N[C@@H](CC(C)C)C(=O)N[C@@H](CCCN=C(N)N)CN[C@@H](Cc2ccc(O)cc2)C(N)=O)NC(=O)[C@@H]2CCCN2C(=O)[C@@H](NC(=O)[C@@H](N)[C@@H](C)CC)CCC(=O)NC[C@@H](C(=O)N[C@@H](Cc2ccc(O)cc2)C(=O)N[C@@H](CCCN=C(N)N)C(=O)N[C@@H](CC(C)C)C(=O)N[C@@H](CCCN=C(N)N)CN[C@@H](Cc2ccc(O)cc2)C(N)=O)NC(=O)[C@@H]2CCCN2C1=O
